In PMC11377146 (International Journal for Parasitology: Drugs and Drug …, 2024) one finds IC50 and CC50 data, which are given here for two compounds.

Series [1] relates to G. duodenalis trophozoite stage. Description: In vitro antigiardial assay. Type of series: cell-based. To be noted: Giardia duodenalis, 48 h, G. duodenalis trophozoites. Summed up: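 Log-phase trophozoites grown in modified TYI-S-33 at 37 °C, harvested by chilling on ice, counted. DMSO stocks diluted two-fold serially; 2 × 10^5 trophozoites/well; metronidazole positive control. Incubated 48 h at 37 °C, anaerobic. BacTiter-Glo added, 20 min at 37 °C, luminescence read. Survival = medium-blank-corrected signal vs untreated; triplicates. SI = Caco-2 CC50 / IC50.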

A further series can be described thus: Cytotoxicity. Type of series: cell-based. To be noted: human, Caco-2 cells. In outline:
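Caco-2 cells grown 24 h in EMEM + 10% FBS, 37 °C, 5% CO2. Test compound (10 ng/ml–100 μg/ml, in EMEM with 0.5% DMSO) applied for 24 h. MTT (5 mg/ml stock) added for 4 h, formazan dissolved in 4 mM HCl/0.1% Nonidet P-40 in isopropanol. A590 read, 620 nm reference. Viability relative to untreated wells; CC50 from curve fit.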

The next series relates to 3D7 parasite line. The note with it: ref Whittell et al., 2011; cited from earlier work.

SMILES strings stand for the structures. pIC50: −log10 of the molar value. Values joined by “and” are separate entries in the source; they are usually repeats but may differ in a detail not shown here. Equal values may be shown once. Bounds are passed on as bounds.

For the compound `Cc1ncc([N+](=O)[O-])n1CCO` [Metronidazole, metronidazole], the IC50 in series [1] is 2.01 µg/mL and 11.7 µM. In the series “Cytotoxicity”, the CC50 at 24 h was > 100 µg/mL and > 100 µM. Turning to `Cn1cc2c3ccccc3nc-2c2ccccc21` [isocryptolepine, Isocryptolepine], the pIC50 in the series with 3D7 parasite line is 6.18.
